Published values collected from several papers.
Each line is one published result; the experiments were not run side by side.
Target: Tyrosine-protein kinase Yes (YES1, Homo sapiens, UniProt P07947)

`FC(F)(F)Oc1cccc(-c2cnc3ccc(-c4ccncc4)nn23)c1` gave an activity vs control of 82% (enzyme activity, inhibitor, radiometric; 1 µM).
For `O=c1cc(-c2cccc3c2Sc2ccccc2S3)oc(N2CCOCC2)c1`, the remaining activity was 89.4% (enzyme activity, inhibitor; 0.5 µM).
The remaining binding of `Cc1noc([C@H]2C[C@@H](c3ccc(C(F)(F)F)cc3)CN(C(=O)N3CCS(=O)(=O)C3)C2)n1` is reported as 100% (cell-free assay, competition with immobilised ligand; 1 µM).
The remaining activity of `O=C(Nc1cnn(-c2csc(C(=O)NC3COC3)c2)c1)Nc1ccccc1Cl` is reported as 96.5% (enzyme activity, inhibitor; 5 µM).
With `CC/C(=N\NC(=O)NCc1cccc(O)c1)c1ccc(O)c(C)c1O` the inhibition was 4.5% (enzyme activity, inhibitor; 0.1 µM).
For `COc1cccc2c(NCc3ccccc3)nc(-n3c(N)nc4ccccc43)nc12`, the inhibition was -2.4% (target engagement in cells, inhibitor, chemoproteomics; 20 mM).
For `COc1cc(Nc2cnc(C#N)c(O[C@H](C)CN(C)C)n2)ncc1-c1cnn(C)c1`, the remaining activity was 93% (enzyme activity, inhibitor, radiometric; 1 µM).
`Nc1nc(NC2CCCCC2)sc1C(=O)c1ccccc1` gave a remaining activity of 114% (enzyme activity, inhibitor; 10 µM).
For `CC(=O)c1c(NS(C)(=O)=O)c2cc(-c3ccc(Cl)cc3)c(-c3ccc(Cl)cc3Cl)nc2n(C)c1=O`, the remaining binding was 96% (cell-free assay, competition with immobilised ligand; 1 µM).
With `FC(F)c1nc2ccccc2n1-c1nc(N2CCOCC2)nc(N2CCOCC2)n1` the remaining activity was 72% (enzyme activity, inhibitor; 10 µM).
For `O=C(N1CCS(=O)(=O)CC1)N1C[C@H](c2ccc(OC(F)(F)F)cc2)C[C@H](c2nc(C3CC3)no2)C1`, the remaining binding was 96% (cell-free assay, competition with immobilised ligand; 1 µM).
`Cc1ccc(C(=O)NCc2ccsc2)cc1C#Cc1cn(C(C)C)c2ncnc(N)c12` has an activity vs control of 2% (enzyme activity, inhibitor; 1 µM).
With `O=C(O)[C@H]1[C@H](Cn2nnc3ccccc3c2=O)CC[C@@H]1C(=O)c1ccc(OCCC2CCOCC2)cc1` the remaining binding was 100% (cell-free assay, competition with immobilised ligand; 1 µM).
`Cc1ccc(C(=O)Nc2ccc(CN3CCN(C)CC3)c(C(F)(F)F)c2)cc1C#Cc1cnc2cccnn12` gave a remaining activity of 34% (enzyme activity; 23.5 nM).
`CCCCNc1ncc2c(-c3ccc(F)cc3)nn(C[C@H]3CC[C@H](N)CC3)c2n1` has an inhibition of 92.8% (target engagement in cells, inhibitor, chemoproteomics; 20 mM).
With `CCOc1cc(-c2nncn2C)ccc1Nc1ncc2cc(C)nc(NCC(C)(C)C)c2n1` the inhibition was 22% (enzyme activity, inhibitor, FRET; 1 µM).
`CC(C)(O)c1cncc(-c2nc3ccc(F)cc3n2C2CC2)c1` gave a remaining binding of 100% (cell-free assay, competition with immobilised ligand; 1 µM).
The remaining activity of `Oc1cccc(-c2nc(N3CCOCC3)c3oc4ncccc4c3n2)c1` is reported as 92% (enzyme activity, inhibitor; 10 µM).
The remaining binding of `N#CC1(c2ccccn2)CCN(Cc2cc(C(=O)N3CCCC3)c(=O)n3ccccc23)CC1` is reported as 84% (cell-free assay, competition with immobilised ligand; 1 µM).
With `CCCOc1ccc(OC)c(F)c1C(=O)c1ccc(C(=O)N[C@@H]2CNC[C@H]2NC(=O)c2ccc3[nH]ncc3c2)cc1` the remaining activity was 41% (enzyme activity, inhibitor; 10 µM).
`COc1cc(/C=C/C(=O)CC(=O)/C=C/c2ccc(O)c(OC)c2)ccc1O` gave an activity vs control of 62% (enzyme activity, inhibitor; 1 µM).
The remaining binding of `COCCOc1nc(-c2ccc(Cl)nc2)nc2c1CN(C(=O)c1ncn3ccccc13)CC2` is reported as 100% (cell-free assay, competition with immobilised ligand; 0.1 µM).
For `CC(C)(C)c1nc(-c2cccc(NS(=O)(=O)c3c(F)cccc3F)c2F)c(-c2ccnc(N)n2)s1`, the remaining activity was 105% (enzyme activity, inhibitor, radiometric; 1 µM).
With `CC(C)(O)[C@H]1CC[C@H](Nc2ccc3ncc(-c4cccc(C(F)(F)F)c4)n3n2)CC1` the remaining activity was 18.1% (enzyme activity, inhibitor; 1 µM).
`O=C1Nc2ccc(Cl)cc2C1=Cc1cc(Cl)c(O)c(Cl)c1` gave a remaining signal of 78.3% (cell-free assay; 0.5 µM).
`CO[C@@H](C)c1c(Nc2ccc([C@H](N(C)C(=O)C3CCS(=O)(=O)CC3)C(F)(F)F)cc2)cnc2cc(Cl)nn12` has a remaining binding of 99% (cell-free assay, competition with immobilised ligand; 1 µM).
With `N#CCCc1ccc2c(c1)-c1[nH]c3ccc([N+](=O)[O-])cc3c1CC(=O)N2` the remaining signal was 35.8% (cell-free assay; 0.5 µM).
The inhibition of `COc1cc2ncnc(Nc3ccc(Oc4ccccc4)cc3C)c2cc1OC` is reported as 99% (enzyme activity, inhibitor; 1 µM).
For `CCN(CC)CCNC(=O)c1c(C)[nH]c(/C=C2\C(=O)Nc3ccc(F)cc32)c1C`, the inhibition was 69% (enzyme activity, inhibitor; 0.3 µM).
For `CN1CC(Oc2cnc(C#N)cc2-c2ccn3nc(NC(=O)C4CC4)cc3c2)C1`, the inhibition was 86% (enzyme activity, inhibitor; 1 µM).
